# Laboratory results reported in ChEMBL document CHEMBL5120809, “Dimers of isatin derived α-methylene-γ-butyrolactone as potent anti-cancer agents” (Bioorg Med Chem Lett, 2022).
# Active and inactive are the calls of the source. The calls are words filed in the database; no cut-off is given here.
# Tests used:
# OVCAR-5 [1] = assay: Antiproliferative activity against human OVCAR-5 cells assessed as cell growth inhibition measured after 3 days by cell viability assay; format: functional, cell-based; details: OVCAR-5, 72 h
# A2780 [2] = assay: Antiproliferative activity against human A2780 cells assessed as cell growth inhibition measured after 3 days by cell viability assay; format: functional, cell-based; details: A2780, 72 h
# MIA PaCa-2 = assay: Antiproliferative activity against human MIA PaCa-2 cells assessed as cell growth inhibition measured after 3 days by cell viability assay; format: functional, cell-based; details: MIA PaCa-2, 72 h
# [3] = target: Transcription factor p65 (Homo sapiens) (UniProt Q04206); assay: Covalent modification of RELA in human MIA PaCa-2 cells assessed as high molecular weight band formation at 10 uM incubated for 2 hrs by Western blot analysis; format: cell-based; details: filed as modulator
# Transcription factor p65 (Homo sapiens), sequence (Q04206 whole entry): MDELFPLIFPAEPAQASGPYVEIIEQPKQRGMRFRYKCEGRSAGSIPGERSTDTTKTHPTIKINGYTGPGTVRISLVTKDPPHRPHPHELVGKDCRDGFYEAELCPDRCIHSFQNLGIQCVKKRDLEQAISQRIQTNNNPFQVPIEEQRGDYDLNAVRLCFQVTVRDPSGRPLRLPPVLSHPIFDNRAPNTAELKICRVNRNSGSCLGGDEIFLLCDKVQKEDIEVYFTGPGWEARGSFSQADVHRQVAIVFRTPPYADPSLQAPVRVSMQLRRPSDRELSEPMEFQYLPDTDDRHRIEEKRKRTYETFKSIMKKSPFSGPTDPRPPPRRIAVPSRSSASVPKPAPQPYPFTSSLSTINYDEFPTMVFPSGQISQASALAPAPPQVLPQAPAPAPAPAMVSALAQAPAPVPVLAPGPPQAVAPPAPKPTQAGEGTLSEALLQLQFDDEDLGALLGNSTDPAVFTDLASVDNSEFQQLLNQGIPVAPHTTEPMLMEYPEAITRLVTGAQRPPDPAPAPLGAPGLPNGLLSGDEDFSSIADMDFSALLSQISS
# Summary of the method: (§1)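 Non-transformed immortalized fallopian tube epithelial FT282C11, MiaPaCa2 or OVCAR5 cells treated with or without compound; lysates analysed by western blot probed with RELA antibody for high molecular weight bands.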
# A2780 [4] = assay: Inhibition of cell migration in human A2780 cells at 500 nM measured up to 48 hrs by wound healing scratch assay; format: functional; set-up: scale not given: the % may be the effect or the level left
# Summary of the method: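 Wound-healing scratch assay: A2780 cells treated with DMSO or 500nM compound, imaged at 0, 12, 24 and 48h; wound closure quantified relative to DMSO wells.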
# A2780 [5] = assay: Inhibition of colony formation in human A2780 cells measured every day up to 4 days by IncuCyte live-cell imaging assay; format: functional, cell-based; details: DDE = dose-dependent effect
# Summary of the method: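 A2780 ovarian cancer cells sparsely plated and grown with or without compound for 4 days under continuous Incucyte S3 live-cell imaging; colonies quantified against DMSO-treated wells at several time points.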
# OVCAR-5 [6] = assay: Antiproliferative activity against human OVCAR-5 cells assessed as cell growth inhibition at 1.11 to 10 uM incubated for 6 hrs followed by compound removal and measured up to 72 hrs by IncuCyte live-cell imaging assay; format: functional, cell-based
# SF-268 = assay: Antiproliferative activity against human SF-268 cells assessed as reduction in the net protein increase inhibition by SRB assay; format: functional; details: pooled result: one value given for 6 cell lines, strains, targets or settings
# [7] = target: Transcription factor p65 (Homo sapiens) (UniProt Q04206); assay: Covalent modification of RELA in human FT282C11 cells assessed as high molecular weight band formation at 10 uM incubated for 2 hrs by Western blot analysis; format: cell-based; details: filed as modulator; summary of the method: as §1
# [8] = target: Transcription factor p65 (Homo sapiens) (UniProt Q04206); assay: Covalent modification of RELA in human OVCAR-5 cells assessed as high molecular weight band formation incubated for 2 hrs by Western blot analysis; format: cell-based; details: filed as modulator; summary of the method: as §1
# [9] = target: Transcription factor p65 (Homo sapiens) (UniProt Q04206); assay: Covalent modification of RELA in TNF-alpha induced human OVCAR-5 cells assessed as inhibition of nuclear localization of protein at 10 uM pretreated for 2 hrs followed by TNF-alpha stimulation for 10 mins by Western blot analysis; format: cell-based; details: filed as modulator
# Summary of the method: (§2)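 Two sets of OVCAR5 cells treated with DMSO or compound; one set stimulated with TNFα, the other left unstimulated as control; read-out by western blot.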
# [10] = target: T1, Inhibitor of nuclear factor kappa-B kinase subunit beta (Homo sapiens) (UniProt O14920); assay: Covalent modification of N-terminal hexa-his-tagged human recombinant IKKbeta assessed as high molecular weight band formation at 1:1 protein to compound concentration measured after 24 hrs by SDS-PAGE based silver staining analysis; details: filed as modulator
# T1 sequence (whole entry): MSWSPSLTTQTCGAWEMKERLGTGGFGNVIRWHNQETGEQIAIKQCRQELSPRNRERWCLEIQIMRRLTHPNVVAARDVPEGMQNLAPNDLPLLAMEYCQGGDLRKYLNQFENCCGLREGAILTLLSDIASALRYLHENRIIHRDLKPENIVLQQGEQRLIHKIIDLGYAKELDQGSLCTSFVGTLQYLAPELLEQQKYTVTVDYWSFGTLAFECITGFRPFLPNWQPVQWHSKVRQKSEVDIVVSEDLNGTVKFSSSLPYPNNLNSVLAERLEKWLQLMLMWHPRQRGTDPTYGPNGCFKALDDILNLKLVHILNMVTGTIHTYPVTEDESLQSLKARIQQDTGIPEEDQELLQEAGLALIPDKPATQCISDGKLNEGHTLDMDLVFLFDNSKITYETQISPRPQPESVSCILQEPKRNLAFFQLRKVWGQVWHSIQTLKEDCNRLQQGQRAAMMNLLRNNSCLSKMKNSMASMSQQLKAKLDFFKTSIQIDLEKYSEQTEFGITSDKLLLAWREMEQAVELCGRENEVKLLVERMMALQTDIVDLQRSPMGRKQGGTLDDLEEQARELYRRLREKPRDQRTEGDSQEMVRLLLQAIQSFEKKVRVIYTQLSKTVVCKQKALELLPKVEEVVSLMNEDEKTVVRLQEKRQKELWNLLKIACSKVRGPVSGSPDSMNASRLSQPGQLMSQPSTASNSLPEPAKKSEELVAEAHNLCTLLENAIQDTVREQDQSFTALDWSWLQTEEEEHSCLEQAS
# Summary of the method: (§3)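 Recombinant RELA and/or IKKβ proteins incubated in vitro with compound at equimolar or 10x concentration; mixtures resolved by SDS-PAGE and silver stained to detect the recombinant proteins and high molecular weight bands.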
# CCRF-CEM = assay: Antiproliferative activity against human CCRF-CEM cells assessed as cell growth inhibition by measuring reduction in net protein increase inhibition by SRB assay; format: functional; details: pooled result: one value given for 6 cell lines, strains, targets or settings
# [11] = target: Transcription factor p65 (Homo sapiens) (UniProt Q04206); assay: Covalent modification of RELA in human MIA PaCa-2 cells assessed as increase in PARP cleavage at 10 uM incubated for 2 hrs by Western blot analysis; format: cell-based; details: filed as modulator
# Summary of the method: (§4)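 Cancer cells treated with or without compound; lysates analysed by western blot for PARP cleavage.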
# [12] = target: Transcription factor p65 (Homo sapiens) (UniProt Q04206); assay: Covalent modification of RELA in human OVCAR-5 cells assessed as increase in PARP cleavage at 10 uM incubated for 2 hrs by Western blot analysis; format: cell-based; details: filed as modulator; summary of the method: as §4
# [13] = target: Transcription factor p65 (Homo sapiens) (UniProt Q04206); assay: Covalent modification of RELA in TNF-alpha induced human OVCAR-5 cells assessed as inhibition of phosphorylation of IkappaB-alpha at 10 uM pretreated for 2 hrs followed by TNF-alpha stimulation for 10 mins by Western blot analysis; format: cell-based; details: filed as modulator; summary of the method: as §2
# [14] = target: Transcription factor p65 (Homo sapiens) (UniProt Q04206); assay: Covalent modification of RELA in human OVCAR-5 cells assessed as high molecular weight band formation at 10 uM incubated for 2 hrs by Western blot analysis; format: cell-based; details: filed as modulator; summary of the method: as §1
# [15] = target: Transcription factor p65 (Homo sapiens) (UniProt Q04206); assay: Inhibition of TNF-alpha induced RELA in human A549 cells assessed as reduction in NFkappaB mediated gene expression pretreated for 2 hrs followed by TNF-alpha stimulation for 3 hrs by […]; format: cell-based; details: filed as modulator, DDE = dose-dependent effect
# Summary of the method: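 TNFα-induced NFκB reporter assay run as a dose-response with compound.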
# Homo sapiens = species: Homo sapiens; assay: Covalent modification of N-terminal hexa-his-tagged human recombinant IKKbeta/ N-terminus mouse recombinant RELA (1 to 325 residues) assessed as tertiary complex formation with RELA by measuring high molecular weight band formation at 1:1:1 protein/protein to compound concentration measured after 24 hrs by SDS-PAGE based silver staining analysis; details: filed as modulator; summary of the method: as §3
Structure (SMILES),IC50 (OVCAR-5 [1]),IC50 (A2780 [2]),IC50 (MIA PaCa-2),also measured
C=C1CC2(OC1=O)C(=O)N(CCCCCCCCCCCCN1C(=O)C3(CC(=C)C(=O)O3)c3ccccc31)c1ccccc12 (stereo unspecified),0.42 µM,0.5 µM,1.5 µM,
C=C1CC2(OC1=O)C(=O)N(CCCCCCCCCCCN1C(=O)C3(CC(=C)C(=O)O3)c3ccccc31)c1ccccc12 (stereo unspecified),0.83 µM,0.77 µM,2.03 µM,
CC1CC2(OC1=O)C(=O)N(CCCCCCCN1C(=O)C3(CC(C)C(=O)O3)c3ccccc31)c1ccccc12 (stereo unspecified),> 10 µM,> 10 µM,> 10 µM,
C=C1CC2(OC1=O)C(=O)N(Cc1ccc(CN3C(=O)C4(CC(=C)C(=O)O4)c4ccccc43)cc1)c1ccccc12 (stereo unspecified),0.18 µM,0.31 µM,0.27 µM,
C=C1CC2(OC1=O)C(=O)N(CCCCCN1C(=O)C3(CC(=C)C(=O)O3)c3ccccc31)c1ccccc12 (stereo unspecified),0.09 µM,0.27 µM,0.2 µM,
C=C1CC2(OC1=O)C(=O)N(CCCCCCCCN1C(=O)C3(CC(=C)C(=O)O3)c3ccccc31)c1ccccc12 (stereo unspecified),0.39 µM,0.6 µM,0.74 µM,
C=C1CC2(OC1=O)C(=O)N(CCCCCCCCCCN1C(=O)C3(CC(=C)C(=O)O3)c3ccccc31)c1ccccc12 (stereo unspecified),0.41 µM,0.49 µM,0.56 µM,
C=C1CC2(OC1=O)C(=O)N(CCCCN1C(=O)C3(CC(=C)C(=O)O3)c3ccccc31)c1ccccc12 (stereo unspecified),0.15 µM,0.36 µM,,

# Further compounds by falling IC50 (OVCAR-5 [1]), results first:
IC50 (OVCAR-5 [1]),IC50 (A2780 [2]),IC50 (MIA PaCa-2),Structure (SMILES),also measured
3.13 µM,0.99 µM,2.05 µM,C=C1CC2(OC1=O)C(=O)Nc1ccccc12 (stereo unspecified),
0.48 µM,1.08 µM,1.22 µM,C=C1CC2(OC1=O)C(=O)N(CCCCCCCCCN1C(=O)C3(CC(=C)C(=O)O3)c3ccccc31)c1ccccc12 (stereo unspecified),
0.34 µM,0.41 µM,0.26 µM,C=C1CC2(OC1=O)C(=O)N(CCCCCCCN1C(=O)C3(CC(=C)C(=O)O3)c3ccccc31)c1ccccc12 (stereo unspecified),
0.32 µM,0.39 µM,,C=C1CC2(OC1=O)C(=O)N(CCN1C(=O)C3(CC(=C)C(=O)O3)c3ccccc31)c1ccccc12 (stereo unspecified),
0.3 µM,0.41 µM,0.23 µM,C=C1CC2(OC1=O)C(=O)N(CCCCCCN1C(=O)C3(CC(=C)C(=O)O3)c3ccccc31)c1ccccc12 (stereo unspecified),
0.09 µM,0.23 µM,0.13 µM,C=C1CC2(OC1=O)C(=O)N(CCCN1C(=O)C3(CC(=C)C(=O)O3)c3ccccc31)c1ccccc12 (stereo unspecified),Activity [3]: Active; Activity (A2780 [4]): 50%; inhibition (A2780 [5]): Dde; Activity (OVCAR-5 [6]): Active; GI50 (SF-268): 1.76 µM; Activity [7]: Active; Activity [8]: Active; Activity [9]: Active; Activity [10]: Active; GI50 (CCRF-CEM): 0.38 µM; Activity [11]: Active; Activity [12]: Active; Activity [13]: Active; Activity [14]: Active; inhibition [15]: Dde; Activity (Homo sapiens): Active
